From ChEMBL document CHEMBL4004806, “Cyclocurcumin, an Antivasoconstrictive Constituent of Curcuma longa (Turmeric)” (J Nat Prod, 2017) come the findings set out here.

Data set [1] deals with T1, Voltage-gated L-type calcium channel (Rattus norvegicus, UniProt P22002+Q02485+P27732). In words: Inhibition of L-type calcium channel in Sprague-Dawley rat aortic rings assessed as reduction in phenylephrine-induced vasoconstriction at 25 uM preincubated with aortic rings followed by phenylephrine addition. In a few lines:
(§1)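 Rat aortic rings in organ baths of Krebs-Ringer (pH 7.4, 95% O2/5% CO2, 37 °C) pretreated with compound. Contraction was then started by cumulative phenylephrine, serotonin or 60 mM K+. Isometric tension recorded by force transducer and expressed as percent of a prior 90 mM K+ contraction. Mean ± SEM, ≥3 independent experiments, ANOVA/Duncan or t test.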

Data set [2] has as its target T1, Voltage-gated L-type calcium channel. In words: Inhibition of 60 mM K+ activated L-type calcium channel-mediated vasoconstriction in Sprague-Dawley rat aortic rings preincubated followed by 60 mM K+ addition. In a few lines:
as §1

Data set [3] deals with Aorta. In words: Cytotoxicity against Sprague-Dawley rat aortic rings assessed as non-specific tissue damage at 5 to 25 uM after 30 mins by LDH release assay. The format is tissue-based. Conditions: 0.5 h. A digest of the protocol: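 Aortic rings exposed to compound for 30 min, then medium aliquots collected. Aliquot incubated in Tris-EDTA-NADH buffer (0.17 mM β-NADH, pH 7.4) for 10 min at 37 °C. Prewarmed 14 mM pyruvate added, and the fall in A340 was followed for 1 min as LDH activity. Mean ± SEM, ≥3 independent experiments.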

Data set [4] concerns the target T1, Voltage-gated L-type calcium channel. Kind of data set: Inhibition of L-type calcium channel in Sprague-Dawley rat aortic rings assessed as reduction in phenylephrine-induced vasoconstriction preincubated with aortic rings followed by phenylephrine addition. A digest of the protocol: as §1
For data set [5] the target is unchanged. In words: Inhibition of L-type calcium channel in Sprague-Dawley rat aortic rings assessed as reduction in 5-HT-induced vasoconstriction at 5 to 25 uM preincubated with aortic rings followed by 5-HT addition. In a few lines: as §1
The target is the same in data set [6]. Kind of data set: Inhibition of L-type calcium channel in endothelium-denuded Sprague-Dawley rat aortic rings assessed as reduction in 5-HT-induced vasoconstriction at 5 to 25 uM preincubated with aortic rings followed by 5-HT addition. In a few lines:
as §1

The target is the same in data set [7]. Kind of data set: Inhibition of L-type calcium channel in Sprague-Dawley rat primary VSMC assessed as reduction in 5-HT-induced MLC phosphorylation preincubated for 30 mins followed by 5-HT addition measured after 10 mins by Western blot method. A digest of the protocol:
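Primary VSMCs were released from rat aorta with collagenase and elastase. Cells pretreated with compound for 30 min, then stimulated with 10−5 M serotonin for 10 min. Lysed in RIPA with protease/phosphatase inhibitors, and pMLC and total MLC detected by SDS-PAGE Western blot with chemiluminescent imaging. Mean ± SEM, ≥3 experiments.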
On the technique in general: A western blot detects proteins with antibodies after separation by electrophoresis.

The target is the same in data set [8]. Kind of data set: Inhibition of L-type calcium channel in Sprague-Dawley rat primary VSMC assessed as reduction in 5-HT-induced calcium influx preincubated for 30 mins followed by 5-HT addition by Fura-2-AM dye based confocal microscopic method. A digest of the protocol:
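Enzymatically isolated rat aortic VSMCs on coverslips pretreated with compound for 30 min. Cells loaded 60 min with 1 μM fura-2/AM in PSS (pH 7.4) with 1% BSA, then superfused with PSS at 2 mL/min at 33 °C. Serotonin-evoked calcium rise imaged by 40× oil-objective fluorescence microscopy. Mean ± SEM, ≥3 experiments.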

Data set [9] has the same target. In words: Inhibition of L-type calcium channel in Sprague-Dawley rat aortic rings assessed as reduction in Bay K8644-induced vasoconstriction preincubated with aortic rings followed by Bay K8644 addition. In a few lines:
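Aortic rings in organ baths (37 °C, 95% O2/5% CO2) pretreated with compound. Contraction was elicited by Bay K8644 (10−6 M) in 15 mM K+ buffer, pH 7.4, containing 0.026 mM EDTA. Tension expressed as percent of a prior 90 mM K+ response. Mean ± SEM, ≥3 independent experiments.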

The target is the same in data set [10]. In words: Reversible inhibition of 5-HT activated L-type calcium channel-mediated vasoconstriction in Sprague-Dawley rat aortic rings at 25 uM preincubated with aortic rings followed by 5-HT addition and subsequent compound wash out measured after 4 hrs. In a few lines: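 Organ-bath aortic rings (Krebs-Ringer, 37 °C) treated with compound, and a 5-HT contraction recorded. Buffer was washed out and the 5-HT contraction measured again 4 h later. Tension expressed relative to a 90 mM K+ response. Mean ± SEM, ≥3 independent experiments.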

Data set [11] deals with Aorta. In words: Cytotoxicity against Sprague-Dawley rat aortic rings assessed as non-specific tissue damage after 24 hrs by TUNEL assay. The data set is classed as tissue-based. In a few lines: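 Aortic rings kept in MEM with 100 U/mL penicillin and 100 μg/mL streptomycin, exposed to compound or vehicle for 24 h at 37 °C in 95% air/5% CO2. Sections quenched with 0.3% H2O2, digested with 20 μg/mL Proteinase K, TdT-labelled with digoxigenin-dUTP for 1 h at 37 °C. Detection by HRP anti-digoxigenin (30 min, room temperature) and DAB, hematoxylin counterstain. Mean ± SEM, ≥3 independent experiments.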

Data set [12] addresses T1, Voltage-gated L-type calcium channel. Kind of data set: Irreversible inhibition of 5-HT activated L-type calcium channel-mediated vasoconstriction in Sprague-Dawley rat aortic rings at 15 uM preincubated with aortic rings followed by 5-HT addition and subsequent compound wash out measured after 4 hrs. A digest of the protocol: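 Rat aortic rings in organ baths of Krebs-Ringer solution (pH 7.4, 37 °C, gassed with 95% O2/5% CO2). Rings were pretreated with compound, then contracted with 5-HT (reading I). Buffer was washed out, and 5-HT contraction was re-measured 4 h later (reading II). Isometric tension was recorded and expressed as percent of the 90 mM K+ contraction. Mean ± SEM, ≥3 independent experiments.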

Structures are written as SMILES.

In the case of `COc1cc(/C=C/C(=O)CC(=O)/C=C/c2ccc(O)cc2)ccc1O`, the “inhibition (INH)” value in data set [1] is recorded as “Active”.
Take `COc1cc(/C=C/C2=CC(=O)CC(c3ccc(O)c(OC)c3)O2)ccc1O` (configuration not stated): the results for the IC50 in data set [2], in [4] and in [9] were 18.5 µM, 14.9 µM and 13.5 µM, respectively. Moreover, the “inhibition (INH)” value in data set [2] (rat) is reported as “Dose-dependent effect”; in [1], “Active”; in data set [4] (rat), “Dose-dependent effect”; in data set [5] it was “Active”; in [6], “Active”; in [7], “Active”. Moreover, the “inhibition (INH)” value in data set [8] is “Dose-dependent effect”; in data set [10] it was “Active”. In addition, the Activity entry with Aorta [3] and in the data set with Aorta [11] was “Non-Toxic” throughout. In addition, in [4], the pA2 (as a rule, a measure of antagonist potency on a negative log scale) is recorded as 5.2.
As for `C[As](O)O`, the “inhibition (INH)” value in [12] is recorded as “Active”.
Turning to `COc1cc(/C=C/C(=O)CC(=O)/C=C/c2ccc(O)c(OC)c2)ccc1O` [CURCUMIN], the IC50 (in general, the concentration needed to halve the response being measured) in data set [4] is more than 100 µM.
